Key:
[1] = system: SF-295; experiment: NCI 60-cell line screen; type: cell-based, human
Method in brief: (§1)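 Test compounds were submitted to the National Cancer Institute and run under NCI's standard 60-cell-line protocols. Read-outs were taken from percent-growth versus log-concentration curves.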

[2] = system: HL-60(TB); details: leukemia
[3] = system: OVCAR-5; experiment: NCI 60-cell line screen; type: cell-based, human
Method in brief: as §1

[4] = system: LOX IMVI; experiment: NCI 60-cell line screen; type: cell-based, human
[5] = system: SF-268; experiment: NCI 60-cell line screen; type: cell-based, human
Method in brief: as §1

[6] = system: ACHN; experiment: NCI 60-cell line screen; type: cell-based, human
[7] = system: CCRF-CEM; experiment: NCI 60-cell line screen; type: cell-based, human
[8] = system: HOP-92; experiment: NCI 60-cell line screen; type: cell-based, human
[9] = system: SK-MEL-5; experiment: NCI 60-cell line screen; type: cell-based, human
Method in brief: as §1

[10] = system: MOLT-4; experiment: NCI 60-cell line screen; type: cell-based, human
[11] = system: HOP-62; experiment: NCI 60-cell line screen; type: cell-based, human
[12] = system: SNB-19; experiment: NCI 60-cell line screen; type: cell-based, human
Method in brief: as §1

[13] = system: TK-10; experiment: NCI 60-cell line screen; type: cell-based, human
Method in brief: as §1

[14] = system: U251; experiment: NCI 60-cell line screen; type: cell-based, human
Method in brief: as §1

[15] = system: SF-539; experiment: NCI 60-cell line screen; type: cell-based, human
Method in brief: as §1

[16] = system: NCI/ADR-RES; experiment: NCI 60-cell line screen; type: cell-based, human
[17] = system: UACC-62; experiment: NCI 60-cell line screen; type: cell-based, human
Method in brief: as §1

[18] = system: HCT-116; experiment: NCI 60-cell line screen; type: cell-based, human
[19] = system: OVCAR-4; experiment: NCI 60-cell line screen; type: cell-based, human
[20] = system: MDA-MB-435; experiment: NCI 60-cell line screen; type: cell-based, human
[21] = system: UO-31; experiment: NCI 60-cell line screen; type: cell-based, human
Method in brief: as §1

[22] = system: SK-MEL-28; experiment: NCI 60-cell line screen; type: cell-based, human
Method in brief: as §1

[23] = system: M14; experiment: NCI 60-cell line screen; type: cell-based, human
[24] = system: SNB-75; experiment: NCI 60-cell line screen; type: cell-based, human
Method in brief: as §1

[25] = system: HL-60(TB); experiment: cells; details: Homo sapiens

SMILES: O=C(CNc1ccc([N+](=O)[O-])cc1)Nc1nc2ccccc2s1 [OMS5, N-(1,3-benzothiazol-2-yl)-2-(4-nitroanilino)acetamide]
- GI50 ([1]; Homo sapiens, SF-295): 0.7 µM
- IC50 ([1]; Homo sapiens, SF-295): 1.4 µM
- CC50 ([1]; Homo sapiens, SF-295, read-out: LC50): 24 µM
- TGI ([1]; SF-295, CNS cancer): 4.4 µM
- TGI [2]: 14 µM
- GI50 ([3]; Homo sapiens, OVCAR-5): 1 µM
- IC50 ([3]; Homo sapiens, OVCAR-5): 2.5 µM
- CC50 ([3]; Homo sapiens, OVCAR-5, read-out: LC50): 46.8 µM
- TGI ([3]; OVCAR-5, ovarian cancer): 5.4 µM
- GI50 ([4]; Homo sapiens): 0.6 µM
- IC50 ([4]; Homo sapiens): 1 µM
- CC50 ([4]; Homo sapiens, read-out: LC50): 8.7 µM
- TGI ([4]; melanoma): 2.6 µM
- GI50 ([5]; Homo sapiens, SF-268): 1.3 µM
- IC50 ([5]; Homo sapiens, SF-268): 3.5 µM
- CC50 ([5]; Homo sapiens, SF-268, read-out: LC50): 51.3 µM
- TGI ([5]; SF-268, CNS cancer): 6.6 µM
- GI50 ([6]; Homo sapiens): 0.4 µM
- IC50 ([6]; Homo sapiens): 0.8 µM
- CC50 ([6]; Homo sapiens, read-out: LC50): 33.1 µM
- TGI ([6]; renal cancer): 8.5 µM
- GI50 ([7]; Homo sapiens): 0.9 µM
- IC50 ([7]; Homo sapiens): 2.3 µM
- CC50 ([7]; Homo sapiens, read-out: LC50): > 100 µM
- TGI ([7]; leukemia): 50 µM
- TGI ([8]; HOP-92, non-small cell lung cancer): 10 µM
- GI50 ([8]; Homo sapiens, HOP-92): 2.3 µM
- IC50 ([8]; Homo sapiens, HOP-92): 12 µM
- CC50 ([8]; Homo sapiens, HOP-92, read-out: LC50): 63.1 µM
- GI50 ([9]; Homo sapiens, SK-MEL-5): 1.6 µM
- IC50 ([9]; Homo sapiens, SK-MEL-5): 2.9 µM
- CC50 ([9]; Homo sapiens, SK-MEL-5, read-out: LC50): 5.5 µM
- TGI ([9]; SK-MEL-5, melanoma): 3 µM
- GI50 ([10]; Homo sapiens, MOLT-4): 0.4 µM
- IC50 ([10]; Homo sapiens, MOLT-4): 0.6 µM
- CC50 ([10]; Homo sapiens, MOLT-4, read-out: LC50): > 100 µM
- TGI ([10]; MOLT-4, leukemia): 12 µM
- TGI ([11]; HOP-62, non-small cell lung cancer): 4.9 µM
- GI50 ([11]; Homo sapiens, HOP-62): 1.2 µM
- IC50 ([11]; Homo sapiens, HOP-62): 3 µM
- CC50 ([11]; Homo sapiens, HOP-62, read-out: LC50): 25.1 µM
- GI50 ([12]; Homo sapiens, SNB-19): 1 µM
- IC50 ([12]; Homo sapiens, SNB-19): 2.6 µM
- CC50 ([12]; Homo sapiens, SNB-19, read-out: LC50): 95.5 µM
- TGI ([12]; SNB-19, CNS cancer): 10 µM
- GI50 ([13]; Homo sapiens, TK-10): 1.5 µM
- IC50 ([13]; Homo sapiens, TK-10): 10 µM
- CC50 ([13]; Homo sapiens, TK-10, read-out: LC50): > 100 µM
- TGI ([13]; TK-10, renal cancer): 15 µM
- GI50 ([14]; Homo sapiens, U-251): 0.9 µM
- IC50 ([14]; Homo sapiens, U-251): 1.7 µM
- CC50 ([14]; Homo sapiens, U-251, read-out: LC50): 41.7 µM
- TGI ([14]; U251, CNS cancer): 12 µM
- GI50 ([15]; Homo sapiens, SF-539): 0.5 µM
- IC50 ([15]; Homo sapiens, SF-539): 1.4 µM
- CC50 ([15]; Homo sapiens, SF-539, read-out: LC50): 6.5 µM
- TGI ([15]; SF-539, CNS cancer): 2.1 µM
- GI50 ([16]; Homo sapiens): 0.6 µM
- IC50 ([16]; Homo sapiens): 1.3 µM
- CC50 ([16]; Homo sapiens, read-out: LC50): 53.7 µM
- TGI ([16]; ovarian cancer): 4.6 µM
- GI50 ([17]; Homo sapiens, UACC-62): 1.1 µM
- IC50 ([17]; Homo sapiens, UACC-62): 2 µM
- CC50 ([17]; Homo sapiens, UACC-62, read-out: LC50): 5.5 µM
- TGI ([17]; UACC-62, melanoma): 2.5 µM
- TGI ([18]; HCT-116, colon cancer): 11 µM
- GI50 ([18]; Homo sapiens, HCT-116): 0.4 µM
- IC50 ([18]; Homo sapiens, HCT-116): 0.4 µM
- CC50 ([18]; Homo sapiens, HCT-116, read-out: LC50): 45.7 µM
- GI50 ([19]; Homo sapiens, OVCAR-4): 1 µM
- IC50 ([19]; Homo sapiens, OVCAR-4): 3 µM
- CC50 ([19]; Homo sapiens, OVCAR-4, read-out: LC50): 40.7 µM
- TGI ([19]; OVCAR-4, ovarian cancer): 5.1 µM
- GI50 ([20]; Homo sapiens, MDA-MB-435): 0.7 µM
- IC50 ([20]; Homo sapiens, MDA-MB-435): 1.3 µM
- CC50 ([20]; Homo sapiens, MDA-MB-435, read-out: LC50): 4.8 µM
- TGI ([20]; MDA-MB-435, melanoma): 2 µM
- GI50 ([21]; Homo sapiens, UO-31): 0.5 µM
- IC50 ([21]; Homo sapiens, UO-31): 1.3 µM
- CC50 ([21]; Homo sapiens, UO-31, read-out: LC50): 26.9 µM
- TGI ([21]; UO-31, renal cancer): 3.8 µM
- GI50 ([22]; Homo sapiens, SK-MEL-28): 1.6 µM
- IC50 ([22]; Homo sapiens, SK-MEL-28): 3 µM
- CC50 ([22]; Homo sapiens, SK-MEL-28, read-out: LC50): 6.9 µM
- TGI ([22]; SK-MEL-28, melanoma): 3.3 µM
- GI50 ([23]; Homo sapiens, M14): 0.9 µM
- IC50 ([23]; Homo sapiens, M14): 1.4 µM
- CC50 ([23]; Homo sapiens, M14, read-out: LC50): 6.5 µM
- TGI ([23]; M14, melanoma): 2.5 µM
- GI50 ([24]; Homo sapiens, SNB-75): 1.4 µM
- IC50 ([24]; Homo sapiens, SNB-75): 3 µM
- CC50 ([24]; Homo sapiens, SNB-75, read-out: LC50): 5.9 µM
- TGI ([24]; SNB-75, CNS cancer): 2.9 µM
- GI50 ([25]; HL-60): 0.8 µM
- IC50 ([25]; HL-60): 2.5 µM
- CC50 ([25]; HL-60, read-out: LC50): > 100 µM
